Measurements reported in ChEMBL document CHEMBL1143811, “Bis-acridines as lead antiparasitic agents: structure-activity analysis of a discrete compound library in vitro” (Antimicrob Agents Chemother, 2007).
In brackets after ≈: the same amount, converted by molar mass. Activity calls are given as the source filed them. The calls are words filed in the database; no cut-off is given here.

Legend:
Plasmodium falciparum [1] = assay: Antimalarial activity against chloroquine-resistant Plasmodium falciparum FcB1R after 72 hrs; type: functional, organism-based
Trichomonas vaginalis = assay: Antimicrobial activity against Trichomonas vaginalis G3 assessed as parasite death at 10 uM after 24 hrs; type: functional
Outline: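 G3 strain grown in Diamond's medium at 37°C. Assay culture set up as 0.5 ml dense culture diluted into 5.0 ml complete medium. Compound at a final 10 µM for 24 h at 37°C. Motile cells counted by hemocytometer. Result is percent dead parasites relative to DMSO-treated cultures, from five separate experiments. Controls were untreated, DMSO and metronidazole.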

[2] = Cytotoxicity against BALB/c mouse peritoneal macrophages at 10 uM after 48 hrs hrs; type: cell-based; conditions: macrophage
Leishmania donovani = assay: Antileishmanial activity against Leishmania donovani MHOM/SD/00/1S-2D promastigotes assessed as parasite death at 10 uM after 72 hrs; type: functional
Outline: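 Promastigotes seeded at 1.5 x 10^5 cells/ml in medium 199 with 10% heat-inactivated FBS. Compound added at a final 10 µM, in triplicate, in sealed flasks at 27°C for up to 7 days. Aliquots taken daily and viability read by CellTiter-Glo luminescence. Result given as percent reduction in viability relative to DMSO-treated cultures. Controls were K11777 or amphotericin B at 10 µM.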

Leishmania major = assay: Antileishmanial activity against Leishmania major MHOM/IL/81/FE/BNI amastigotes after 48 hrs at 1 uM; type: functional, organism-based
Outline: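 Peritoneal macrophages from BALB/c mice (6-8 wk) adhered 2 h at 37°C, infected 24 h with stationary-phase L. major promastigotes at 10:1 parasite:macrophage, washed, then exposed 48 h to compound at 0.0001 to 10 µM. Intracellular amastigotes stained with acridine orange/ethidium bromide and counted by fluorescence microscopy; percent amastigotes cleared versus DMSO-treated cultures; three repeats.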

[3] = tested on: Trypanosoma brucei brucei; assay: Antimicrobial activity against Trypanosoma brucei brucei clone 427-221a after 48 hrs; type: functional, organism-based
Outline: (§1)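 Bloodstream-form T. b. brucei in Baltz medium (~10^4/ml) and HL-60 cells in RPMI 1640 (~10^5/ml), both with 16.7% FBS, were exposed 48 h at 37°C in 5% CO2 to compound up to 10 µM in 1% final DMSO. Live cells were hemocytometer-counted, by motility (trypanosomes) or trypan blue exclusion (HL-60). EC50 was taken by regression versus DMSO cultures from three experiments. MIC was the lowest fully lethal concentration, judged microscopically.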

[4] = (§2) Cytotoxicity against human HL60 cells; type: cell-based, HL-60; conditions: human, HL-60 cells; read-out: MIC; outline: as §1
HL-60 = assay: as §2; type: cell-based; conditions: Homo sapiens, HL-60; outline: as §1
MRC5 = assay: Toxicity against human MRC5 cells at 3.13 uM; type: cell-based; conditions: mrc5, 3.13 µM
[5] = Selectivity index, ratio of EC50 for HL60 cells to EC50 for Trypanosoma brucei brucei clone 427-221a; type: functional, HL-60; outline: as §1
Entamoeba histolytica = assay: Antimicrobial activity against Entamoeba histolytica HM1 IMSS trophozoites after 48 hrs; type: functional, organism-based; conditions: 60 h, in the assay text read “60 hrs” for “48 hrs”
Outline: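 Trophozoites were grown axenically in TYI-S-33 with 10% bovine adult serum and seeded at ~10^4 cells/well. Compound (range up to 10 µM) was added to 48-h log-phase cultures, then incubated 60 h at 37°C under anaerobic conditions. Viability was read by CellTiter-Glo luminescence. EC50 came from quadruplicate wells in two independent experiments.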

[6] = tested on: Trypanosoma brucei brucei; assay: Antimicrobial activity against Trypanosoma brucei brucei clone 427-221a at 1.56 uM; type: functional
Plasmodium falciparum [7] = assay: Antimicrobial activity against chloroquine-resistant Plasmodium falciparum W2 after 72 hrs; type: functional, organism-based; conditions: W2, 72 h
Plasmodium falciparum [8] = assay: Antimicrobial activity against chloroquine-sensitive Plasmodium falciparum 3D7 after 72 hrs; type: functional, organism-based; conditions: 3D7, 72 h
[9] = Selectivity index, ratio of MIC for HL60 cells to MIC for Trypanosoma brucei brucei clone 427-221a; type: functional, HL-60; outline: as §1
Schistosoma mansoni = assay: Antimicrobial activity against Schistosoma mansoni assessed as worm vitality at 6 uM after 4 hrs; type: functional, organism-based
Outline: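 20-day-old worms were obtained by perfusion of BALB/c mice infected with 200 cercariae. About 20 worms/well were kept in Basch 169 with 10% bovine calf serum, preincubated 24 h at 37°C in 5% CO2, then exposed to 1, 3 or 6 µM. Vitality (feeding, flexing, gut peristalsis; death = nonmotile, shrunken, dark) was scored at 4 and 18 h in two experiments.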

Row | SMILES | EC50 (Plasmodium falciparum [1]) | Activity (Trichomonas vaginalis) | Activity [2] | Activity (Leishmania donovani) | Activity (Leishmania major) | EC50 [3] | MIC [3] | MCC [4] | EC50 (HL-60) | Activity (MRC5) | Ratio EC50 [5] | EC50 (Entamoeba histolytica) | Activity [6] | EC50 (Plasmodium falciparum [7]) | EC50 (Plasmodium falciparum [8]) | Ratio [9] | Activity (Schistosoma mansoni)
1 | COc1ccc2nc3cc(Cl)ccc3c(NCCCCN(CCCNc3c4ccc(Cl)cc4nc4ccc(OC)cc34)C(=O)[C@H](C)NC(=O)OC(C)(C)C)c2c1 | 330 nM | 95% | Toxic | 49% | inactive | 3.5 nM | 1 µM (≈ 0.8 µg/mL) | 10 µM | 1650 nM | 0% | 469 | 5000 nM | 100% | 629 nM | 598 nM | 10 | –
2 | COc1ccc2nc3cc(Cl)ccc3c(NCCCCN(CCCNc3c4ccc(Cl)cc4nc4ccc(OC)cc34)C(=O)CNC(=O)[C@H](C)NC(=O)OC(C)(C)C)c2c1 | – | 53% | Toxic | 37% | inactive | 2.4 nM | 1 µM (≈ 0.857 µg/mL) | 10 µM | 270 nM | – | 111 | 5000 nM | – | 341 nM | 314 nM | 10 | –
3 | COc1ccc2nc3cc(Cl)ccc3c(NCCCCCCCCCCNc3c4ccc(Cl)cc4nc4ccc(OC)cc34)c2c1 | 57 nM | 100% | Toxic | 96% | inactive | 25 nM | 1 µM (≈ 0.656 µg/mL) | 10 µM | 3140 nM | 0% | 125 | 500 nM | 100% | 116 nM | 95 nM | 10 | –
4 | CCN(CC)CCCC(C)Nc1c2ccc(Cl)cc2nc2ccc(OC)cc12 (stereo not given) [QUINACRINE] | – | – | – | – | – | – | – | – | – | – | – | – | – | 33 nM | 11 nM | – | –
5 | COc1ccc2nc3cc(Cl)ccc3c(NCCCCCCCCNc3c4ccc(Cl)cc4nc4ccc(OC)cc34)c2c1 | 19 nM | 100% | Toxic | 99% | inactive | 8.6 nM | 1 µM (≈ 0.628 µg/mL) | 10 µM | 1650 nM | 20% | 191 | 500 nM | 100% | 124 nM | 115 nM | 10 | –
6 | C[C@@H]1[C@H](O)[C@@H](C)/C=C/C=C/C=C/C=C/C=C/C=C/C=C/[C@H](O[C@@H]2O[C@H](C)[C@@H](O)[C@H](N)[C@@H]2O)C[C@@H]2O[C@](O)(C[C@@H](O)C[C@@H](O)[C@H](O)CC[C@@H](O)C[C@@H](O)CC(=O)O[C@H]1C)C[C@H](O)[C@H]2C(=O)O [AMPHOTERICIN B] | – | – | – | 100% | – | – | – | – | – | – | – | – | – | – | – | – | –
7 | COc1ccc2nc3cc(Cl)ccc3c(NCCCN3CCN(CCCNc4c5ccc(Cl)cc5nc5ccc(OC)cc45)CC3)c2c1 | 17 nM | 10% | Toxic | 46% | inactive | 1.8 nM | 0.1 µM (≈ 0.0684 µg/mL) | 10 µM | 1480 nM | 0% | 836 | 5000 nM | 60% | 112 nM | 64 nM | 100 | –
8 | Nc1nc(N)nc(Nc2ccc([As]3SCC(CO)S3)cc2)n1 (stereo not given) [MELARSOPROL] | – | – | – | – | – | 16 nM | 0.1 µM | 100 µM | 4270 nM | – | 267 | – | – | – | – | >1000 | –
9 | CCN(CC)CCCC(C)Nc1ccnc2cc(Cl)ccc12 (stereo not given) [CHLOROQUINE] | – | – | – | – | – | – | – | – | – | – | – | – | – | 293 nM | 10 nM | – | –
10 | COc1ccc2nc3cc(Cl)ccc3c(NCCNCCNc3c4ccc(Cl)cc4nc4ccc(OC)cc34)c2c1 | 63 nM | 0% | Toxic | 47% | inactive | 218 nM | 10 µM (≈ 5.87 µg/mL) | > 10 µM | 9470 nM | 100% | 43 | 5000 nM | 100% | 791 nM | 618 nM | >1 | –
11 | COc1ccc2nc3cc(Cl)ccc3c(NCCCCCCCCNc3c4ccc(Cl)cc4nc4ccc(OC)nc34)c2n1 | – | 59% | Toxic | 42% | inactive | 31 nM | 1 µM (≈ 0.63 µg/mL) | > 10 µM | 26300 nM | – | 859 | 5000 nM | – | 69 nM | 62 nM | >10 | –
12 | CCCN(CCCCNc1c2ccc(Cl)cc2nc2ccc(OC)cc12)CCCNc1c2ccc(Cl)cc2nc2ccc(OC)cc12 | – | 90% | Toxic | 99% | inactive | 1.4 nM | 1 µM (≈ 0.671 µg/mL) | 10 µM | 491 nM | – | 348 | 5000 nM | – | 319 nM | 120 nM | 10 | –
13 | O=C(C1CCCCC1)N1CC(=O)N2CCc3ccccc3C2C1 (stereo not given) | – | – | – | – | – | – | – | – | – | – | – | – | – | – | – | – | Active
14 | COc1ccc2nc3cc(Cl)ccc3c(NCCCCNCCCNc3c4ccc(Cl)cc4nc4ccc(OC)nc34)c2n1 | – | 85% | Toxic | 99% | inactive | 1.4 nM | 0.1 µM (≈ 0.0631 µg/mL) | 7 µM | 119 nM | – | 86 | 500 nM | – | 34 nM | 29 nM | 70 | Active
